Experimental data of several laboratories.
Each line is one published result; the experiments were not run side by side.

CC(C)n1cc(C#N)c2cc(-n3cc(C(=O)O)cn3)ccc21  half-life (human, plasma; oral, 25 mg, single dose, fasted, healthy volunteers): 486 min
CCCCC(=O)OCOC(=O)C1CC(C)(C)N([O])C1(C)C (centres unmarked)  half-life (chemical stability; bovine, serum): 49 min
CC[C@H](C)[C@H](NC(=O)[C@H](CCC(=O)O)NC(=O)[C@H](CO)NC(=O)[C@@H](NC(=O)[C@@H](N)CO)C(C)C)C(=O)N[C@@H](CCC(N)=O)C(=O)N[C@@H](CC(C)C)C(=O)N[C@@H](CCSC)C(=O)N[C@@H](Cc1cnc[nH]1)C(=O)N[C@@H](CC(N)=O)C(=O)N[C@@H](CC(C)C)C(=O)NCC(=O)N[C@@H](CCCCN)C(=O)N[C@@H](Cc1cnc[nH]1)C(=O)N[C@@H](CC(C)C)C(=O)N[C@@H](CC(N)=O)C(=O)N[C@@H](CO)C(=O)N[C@@H](CCSC)C(=O)N[C@@H](CCC(=O)O)C(=O)N[C@@H](CCCN=C(N)N)C(=O)N[C@H](C(=O)N[C@@H](CCC(=O)O)C(=O)N[C@@H](Cc1c[nH]c2ccccc12)C(=O)N[C@@H](CC(C)C)C(=O)N[C@@H](CCCN=C(N)N)C(=O)N[C@@H](CCCCN)C(=O)N[C@@H](CCCCN)C(=O)N[C@@H](CC(C)C)C(=O)N[C@@H](CCC(N)=O)C(=O)N[C@@H](CC(=O)O)C(=O)N[C@H](C(=O)N[C@@H](Cc1cnc[nH]1)C(=O)N[C@@H](CC(N)=O)C(=O)N[C@@H](Cc1ccccc1)C(=O)O)C(C)C)C(C)C  compound remaining (chemical stability, HPLC; aqueous buffer; 0.5 mg/mL, 5 min, pH 6.5): 100%
COCCOc1cnc2ccn([C@H](C)c3nnc4c(F)cc(-c5cnn(C)c5)cn34)c(=O)c2c1  half-life (human, plasma; oral, 400 mg, multiple doses, once daily, patients): 462 min
CCn1c2ccccc2c2cc(-n3nncc3-c3ccccc3)ccc21  Vd/F (female BALB/c mouse, plasma; intraperitoneal, 10 mg/kg, single dose): ~0.4 L
COc1ccc([C@@H]2CN(C(=O)[C@@H](O)CO)C[C@@]2(C)[C@@H](C)O)cc1OC1CN(c2ccc(C)cn2)C1  half-life (human, plasma; oral, 30 mg, single dose, healthy volunteers): 738 min
CC(=O)N[C@@H](Cc1ccccc1)C(=O)N[C@@H](Cc1ccccc1)C(=O)N[C@@H](C)C(=O)N[C@@H](CC(C)C)C(=O)NCC(=O)N[C@@H](CC(C)C)C(=O)N[C@@H](C)C(=O)NCC(=O)N[C@@H](CC(=O)O)C(=O)N[C@@H](CC(=O)O)C(=O)O  half-life (chemical stability; human, plasma; 1 mM, pH 7.4): 518 min
CC(C)(C)c1ccc(O)c(CN(Cc2cc(C(C)(C)C)ccc2O)C2CCC(NC(N)=O)CC2)c1 (centres unmarked)  Vd (male C57BL/6 mouse, plasma; oral, 10 mg/kg, single dose): 2.79 L
C[C@]1(c2nc3c(C(N)=O)cccc3[nH]2)CCCN1  AUC(0-inf) (male rhesus monkey, plasma; oral, 5 mg/kg, single dose): 3.7 µM·h
Cn1cc(-c2ccc(S(=O)(=O)[C@@H]3C[C@@H](C(=O)NC4(C#N)CC4)N(C(=O)C4(C(F)(F)F)CC4)C3)c(C(F)(F)F)c2)cn1  half-life (human, plasma; oral, 100 mg, single dose, fasted, healthy volunteers): 786 min
CC(C)(O)c1ccccc1-c1ccc2[nH]c(/C=C/c3ccc(C(F)(F)F)cc3)nc2c1  half-life (male human, plasma; oral, 30 mg, single dose, fasted, healthy volunteers): 4960 min
